Calls of active or inactive are those of the source. No cut-off for these calls is given here.
Assays:
[1] = Toxicity in Wistar kyoto rat assessed as basophilic ratio in blood at 0.01 mmol/kg, ip administered for 14 days (reference value: 2.2%); format: organism-based; details: in vivo, 336 h
Procedure, shortened: (§1)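 Normal WKY rats (6 per group) received compound in 10% 1,3-propanediol intraperitoneally daily for 14 days. Controls received an equal volume of vehicle. Urine was collected in metabolic cages throughout dosing. At the end of dosing, blood was taken from the eyeball for haematology, and urine parameters were analysed.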

[2] = Toxicity in Wistar kyoto rat assessed as platelet count in blood at 0.01 mmol/kg, ip administered for 14 days (reference value: 670 10^9/L); format: organism-based; details: in vivo, 336 h
Procedure, shortened: (§2)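 Normal WKY rats, 6 per group, received an intraperitoneal injection once daily for 14 consecutive days. The compound was dissolved in 10% 1,3-propanediol, and controls received an equal volume of vehicle. Urine was collected in metabolic cages during dosing. At the end, blood was drawn from the eyeball for haematology, and urinalysis values were compared with the vehicle group.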

[3] = Toxicity in Wistar kyoto rat assessed as urine pH at 0.01 mmol/kg, ip administered for 14 days (reference value: 8.4); format: organism-based; details: in vivo, 336 h; procedure, shortened: as §2
[4] = Toxicity in Wistar kyoto rat assessed as protein level in urine at 0.01 mmol/kg, ip administered for 14 days (Rvb =0 g/L); format: organism-based; details: in vivo, 336 h; procedure, shortened: as §2
H9c2 [5] = assay: Cytoprotective activity against H2O2-induced toxicity in rat H9c2 cells assessed as increase in cell viability at 80 uM pretreated with compound followed by H2O2 addition and measured after 1 hrs relative to control; format: functional
Procedure, shortened: (§3)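 H9c2 cells were injured with H₂O₂ (400 µM) for 1, 4 or 8 h to give light, medium and heavy damage, in the presence of compound at 10–80 µM. Acetaminophen or ibuprofen served as controls. Viability was measured as mean ± SD of three experiments. SOD and MDA contents were measured as mean ± SD of four experiments. Morphology was assessed by Giemsa staining under light microscopy.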

H9c2 [6] = assay: Cytoprotective activity against H2O2-induced toxicity in rat H9c2 cells assessed as increase in SOD level at 10 to 80 uM pretreated with compound followed by H2O2 addition and measured after 8 hrs; format: functional, cell-based; procedure, shortened: as §3
[7] = Toxicity in Wistar kyoto rat assessed as monocyte ratio in blood at 0.01 mmol/kg, ip administered for 14 days (reference value: 0.5%); format: organism-based; details: in vivo, 336 h; procedure, shortened: as §2
[8] = Toxicity in Wistar kyoto rat assessed as nitrite level in urine at 0.01 mmol/kg, ip administered for 14 days; format: organism-based; details: in vivo, 336 h; procedure, shortened: as §2
H9c2 [9] = assay: Cytotoxicity against rat H9c2 cells assessed as reduction in cell viability at 10 to 80 uM incubated for 24 hrs; format: cell-based; details: h9c2, 24 h
Procedure, shortened: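 Rat cardiac H9c2 cells were grown in DMEM with 10% FBS and penicillin/streptomycin at 37 °C and 5% CO₂. They were seeded at 5×10⁴ cells/mL and allowed to adhere for 8 h. Cells were exposed to 10, 40 or 80 µM compound for 24 h, and survival was compared with untreated cells.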

[10] = Half life of compound in pH 7.4 phosphate buffer at 40 mM in presence of TECP or cysteine by methylene blue dye based UV-Vis spectrophotometric method; format: physicochemical; details: phosphate buffer with TECP or cysteine
Procedure, shortened: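 A 40 mM compound solution in pH 7.4 phosphate buffer was mixed with TECP or L-cysteine (1.0 mM) as promoter. Aliquots were mixed with methylene blue reagent, and after 20 min absorbance was read at 670 nm. H₂S was quantified against a Na₂S standard curve, and concentration-versus-time release curves were plotted to give half-lives.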

[11] = Toxicity in Wistar kyoto rat assessed as lymphocyte ratio in blood at 0.01 mmol/kg, ip administered for 14 days (reference value: 42.1%); format: organism-based; details: in vivo, 336 h; procedure, shortened: as §2
[12] = Toxicity in Wistar kyoto rat assessed as neutrophil ratio in blood at 0.01 mmol/kg, ip administered for 14 days (reference value: 54.7%); format: organism-based; details: in vivo, 336 h; procedure, shortened: as §2
[13] = Toxicity in Wistar kyoto rat assessed as ketone body level in urine at 0.01 mmol/kg, ip administered for 14 days (reference value: 4 umol/L); format: organism-based; details: in vivo, 336 h; procedure, shortened: as §2
[14] = Toxicity in Wistar kyoto rat assessed as hemoglobin count in blood at 0.01 mmol/kg, ip administered for 14 days (reference value: 138 g/L); format: organism-based; details: in vivo, 336 h; procedure, shortened: as §1
[15] = Toxicity in Wistar kyoto rat assessed as proportion in urine at 0.01 mmol/kg, ip administered for 14 days (reference value: 1.01); format: organism-based; details: in vivo, 336 h; procedure, shortened: as §2
[16] = Toxicity in Wistar kyoto rat assessed as urobilinogen level in urine at 0.01 mmol/kg, ip administered for 14 days (reference value: 1 umol/L); format: organism-based; details: in vivo, 336 h; procedure, shortened: as §2
H9c2 [17] = assay: Cytoprotective activity against H2O2-induced toxicity in rat H9c2 cells assessed as increase in cell viability at 10 to 80 uM pretreated with compound followed by H2O2 addition and measured after 8 hrs relative to control; format: functional; procedure, shortened: as §3
[18] = Toxicity in Wistar kyoto rat assessed as red blood cell count in blood at 0.01 mmol/kg, ip administered for 14 days (reference value: 6.83 10^12/L); format: organism-based; details: in vivo, 336 h; procedure, shortened: as §2
H9c2 [19] = assay: Cytoprotective activity against H2O2-induced toxicity in rat H9c2 cells assessed as increase in cell viability pretreated with compound followed by H2O2 addition and measured after 1 hrs relative to control; format: functional; procedure, shortened: as §3
[20] = Toxicity in Wistar kyoto rat assessed as leukocyte count in blood at 0.01 mmol/kg, ip administered for 14 days (reference value: 6.88 10^9/L); format: organism-based; details: in vivo, 336 h; procedure, shortened: as §2
[21] = Toxicity in Wistar kyoto rat assessed as occult blood cells level in urine at 0.01 mmol/kg, ip administered for 14 days (reference value: 10 /uL); format: organism-based; details: in vivo, 336 h; procedure, shortened: as §2
[22] = Cardiotoxicity in SHR rat assessed as neatly arranged myocardial fibers at 10 mg/kg, ip administered for 14 days by H and E staining based microscopic assay; format: toxicity, organism-based; details: in vivo, 336 h
Procedure, shortened: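 SHRs were given 10 mg·kg⁻¹ intraperitoneally per day for 14 consecutive days, with an ibuprofen comparator and a normal control. Myocardial tissue was then removed. Sections were HE-stained for light microscopy and also examined by transmission electron microscopy at 6000, 10000 and 20000-fold.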

[23] = Toxicity in Wistar kyoto rat assessed as glucose in urine at 0.01 mmol/kg, ip administered for 14 days; format: organism-based; details: in vivo, 336 h; procedure, shortened: as §1
[24] = Toxicity in Wistar kyoto rat assessed as Vc in urine at 0.01 mmol/kg, ip administered for 14 days; format: organism-based; details: in vivo, 336 h; procedure, shortened: as §1
[25] = Toxicity in Wistar kyoto rat assessed as bilirubin level in urine at 0.01 mmol/kg, ip administered for 14 days (reference value: 10 umol/L); format: organism-based; details: in vivo, 336 h; procedure, shortened: as §1
[26] = Toxicity in Wistar kyoto rat assessed as eosinophil ratio in blood at 0.01 mmol/kg, ip administered for 14 days (reference value: 1.8%); format: organism-based; details: in vivo, 336 h; procedure, shortened: as §1
H9c2 [27] = assay: Cytoprotective activity against H2O2-induced toxicity in rat H9c2 cells assessed as decrease in MDA level pretreated with compound followed by H2O2 addition and measured after 8 hrs; format: functional, cell-based; procedure, shortened: as §3
[28] = Toxicity in Wistar kyoto rat assessed as leukocyte in urine at 0.01 mmol/kg, ip administered for 14 days (reference value: 10 ca cells/uL); format: organism-based; details: in vivo, 336 h; procedure, shortened: as §2
[29] = Toxicity in Wistar kyoto rat assessed as swollen hepatocytes at 10 mg/kg, ip administered for 14 days by H and E staining based assay; format: organism-based; details: in vivo, 336 h
Procedure, shortened: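 WKY rats were dosed intraperitoneally at 10 mg/kg daily for 14 days, using the 10% 1,3-propanediol vehicle, with a vehicle control group. Liver and kidney were collected and fixed immediately in 4% glutaraldehyde. Sections were stained with haematoxylin and eosin and scored for structural change under light microscopy.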

half-life at 40000 µM [10] [min] | Structure (SMILES) | Activity [1] [%] | Activity [2] [×10⁹ /L] | pH [3] | Activity [4] [g/L] | Activity (H9c2 [5]) [%] | Activity (H9c2 [6]) | Activity [7] [%] | Activity [8] | Activity (H9c2 [9]) | Activity [11] [%] | Activity [12] [%] | Activity [13] | Activity [14] [g/L] | Ratio [15] | Activity [16] [µmol/L] | Activity (H9c2 [17]) [%] | Activity [18] [×10¹² /L] | Activity (H9c2 [19]) | Activity [20] [×10⁹ /L] | other results
20.1 | CC(C)Cc1ccc(C(C)C(=O)Oc2ccc(C(N)=S)cc2)cc1 (stereo not given) | 0 | 161 | 7.5 | 3 | 11.9 | Active | 1.8 | Non-Toxic | Non-Toxic | 52.8 | 44.4 | Non-Toxic | 119 | 1.005 | 16 | < 5 | 5.5 | Dose-dependent effect | 1.72 | Activity [21]: Non-Toxic; Activity [22]: Non-Toxic; Activity [23]: Non-Toxic; Activity [24]: Non-Toxic; Activity [25]: 17 µmol/L; Activity [26]: 1%; Activity (H9c2 [27]): Dose-dependent effect; Activity [28]: 70 µL⁻¹; Activity [29]: Toxic
14.1 | CC(=O)Nc1ccc(OC(=O)CCCCC2CCSS2)cc1 (stereo not given) | 0.2 | 194 | 7.5 | 3.2 | 13.3 | Active | 1.3 | Non-Toxic | Non-Toxic | 64.2 | 31.7 | 4000 µmol/L | 135 | 1.005 | 3.3 | 8.6 | 6.08 | Dose-dependent effect | 2.89 | Activity [21]: 80 µL⁻¹; Activity [22]: Non-Toxic; Activity [23]: Non-Toxic; Activity [24]: Non-Toxic; Activity [25]: 12 µmol/L; Activity [26]: 2.6%; Activity (H9c2 [27]): Dose-dependent effect; Activity [28]: Non-Toxic
1.4 | CC(C)Cc1ccc(C(C)C(=O)Oc2ccc(-c3cc(=S)ss3)cc2)cc1 (stereo not given) | 0.2 | 114 | 7.5 | 3 | 9.4 | Active | 0.9 | Toxic | Non-Toxic | 60.4 | 35.9 | 500 µmol/L | 136 | 1.005 | 66 | < 5 | 5.9 | Dose-dependent effect | 3.27 | Activity [21]: Non-Toxic; Activity [23]: Non-Toxic; Activity [24]: Non-Toxic; Activity [25]: 50 µmol/L; Activity [26]: 2.6%; Activity (H9c2 [27]): Dose-dependent effect; Activity [28]: 500 µL⁻¹; Activity [29]: Toxic

Source: ChEMBL document CHEMBL4334422, “Toxicities and beneficial protection of H2S donors based on nonsteroidal anti-inflammatory drugs” (Medchemcomm, 2019)
